SMILES strings stand for the structures.

The target of experiment [1] is T1, Histamine H3 receptor (Homo sapiens, UniProt Q9Y5N1). As to the kind of experiment: Displacement of [3H]UR-P1294 from human H3R receptor expressed in HEK293 cells by radioligand competition binding assay. It counts as cell-based. On the technique in general: Displacement assays read how much labelled ligand stays bound in the presence of the test substance.
Another experiment addresses Histamine H4 receptor (Homo sapiens, UniProt Q9H3N8). As to the kind of experiment: Displacement of [3H]histamine from human H4R receptor expressed in HEK293 cells by radioligand competition binding assay. It counts as cell-based.
The target in experiment [2] is T1, Histamine H3 receptor. Put plainly: Binding affinity in human H3R as assessed as dissociation time constant using confocal microscopy relative to control.
The target in experiment [3] is T1, Histamine H3 receptor. As to the kind of experiment: Binding affinity in human H3R assessed as association rate constant using confocal microscopy.
For experiment [4], the species on record is Homo sapiens. As to the kind of experiment: Selectivity ratio of Ki for human H2 receptor to Ki for human H3 receptor.
A further experiment concerns the target Histamine H1 receptor (Homo sapiens, UniProt P35367). As to the kind of experiment: Displacement of [3H]mepyramine from human H1R receptor expressed in HEK293 cells by radioligand competition binding assay. It counts as cell-based.
For a further experiment, the target named is Histamine H2 receptor (Homo sapiens, UniProt P25021). As to the kind of experiment: Displacement of [3H]UR-DE25 from human H2R receptor expressed in HEK293 cells by radioligand competition binding assay. Format: cell-based.
For experiment [5], the target named is T1, Histamine H3 receptor. Put plainly: Binding affinity in Nluc-hH3R assessed as association rate constant by NanoBRET binding assay. On the technique in general: BRET reads energy transfer from a luciferase to a nearby fluorophore.
The species named for experiment [6] is Homo sapiens. Put plainly: Selectivity ratio of Ki for human H4 receptor to Ki for human H3 receptor.
Experiment [7] has as its target T1, Histamine H3 receptor. Put plainly: Binding affinity in Nluc-hH3R assessed as association time constant receptor saturated after 15 mins by NanoBRET binding assay.
In experiment [8] the target is T1, Histamine H3 receptor. As to the kind of experiment: Binding affinity to human H3R expressed in HEK293 cells by flow cytometric analysis. Format: cell-based.
The species entered for experiment [9] is Homo sapiens. Put plainly: Selectivity ratio of Ki for human H1 receptor to Ki for human H3 receptor.
Experiment [10] addresses T1, Histamine H3 receptor. Put plainly: Binding affinity to human H3 receptor assessed as labeling efficiency by measuring dual color acquisition at 3 nM by microscopy based TIRF assay.
Experiment [11] deals with T1, Histamine H3 receptor. As to the kind of experiment: Binding affinity in Nluc-hH3R assessed in HEK293 cells by NanoBRET binding assay. Format: cell-based. In short, it runs like this: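 Saturation NanoBRET binding of the fluorescent ligand at live HEK293 cells stably expressing NLuc-hH3R; acceptor/donor BRET ratio; pKd from saturation isotherm; three independent experiments, each in duplicate.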

The target in experiment [12] is T1, Histamine H3 receptor. As to the kind of experiment: Binding affinity in human H3R assessed as association time constant by confocal microscopy.
Experiment [13] deals with T1, Histamine H3 receptor. Put plainly: Binding affinity in human H3 receptor expressed in HEK293 cells by confocal microscopy. It counts as cell-based.
In experiment [14] the target is T1, Histamine H3 receptor. Put plainly: Inhibition of human H3R expressed in HEK293-A cells assessed as inhibition of imetit-induced Gi2 activation by BRET assay. It counts as cell-based.
The target in experiment [15] is T1, Histamine H3 receptor. As to the kind of experiment: Binding affinity in Nluc-hH3R assessed as dissociation time constant by NanoBRET binding assay.
The target of experiment [16] is T1, Histamine H3 receptor. Put plainly: Binding affinity in Nluc-hH3R assessed in HEK293T cells by NanoBRET binding assay. It counts as cell-based.

T1 sequence (Q9Y5N1 whole entry): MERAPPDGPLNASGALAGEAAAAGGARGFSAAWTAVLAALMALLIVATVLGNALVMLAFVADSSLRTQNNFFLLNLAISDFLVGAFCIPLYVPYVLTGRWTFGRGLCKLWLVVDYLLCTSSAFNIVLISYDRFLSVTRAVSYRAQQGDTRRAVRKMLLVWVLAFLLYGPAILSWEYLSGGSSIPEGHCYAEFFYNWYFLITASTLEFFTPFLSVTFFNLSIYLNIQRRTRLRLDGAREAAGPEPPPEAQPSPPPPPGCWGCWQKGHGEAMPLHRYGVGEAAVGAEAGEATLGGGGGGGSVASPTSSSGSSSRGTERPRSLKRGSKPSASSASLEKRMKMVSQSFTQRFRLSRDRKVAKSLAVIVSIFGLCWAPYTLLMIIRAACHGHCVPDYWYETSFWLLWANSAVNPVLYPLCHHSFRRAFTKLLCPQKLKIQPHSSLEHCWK
Sequence of Histamine H4 receptor (Q9H3N8 whole entry): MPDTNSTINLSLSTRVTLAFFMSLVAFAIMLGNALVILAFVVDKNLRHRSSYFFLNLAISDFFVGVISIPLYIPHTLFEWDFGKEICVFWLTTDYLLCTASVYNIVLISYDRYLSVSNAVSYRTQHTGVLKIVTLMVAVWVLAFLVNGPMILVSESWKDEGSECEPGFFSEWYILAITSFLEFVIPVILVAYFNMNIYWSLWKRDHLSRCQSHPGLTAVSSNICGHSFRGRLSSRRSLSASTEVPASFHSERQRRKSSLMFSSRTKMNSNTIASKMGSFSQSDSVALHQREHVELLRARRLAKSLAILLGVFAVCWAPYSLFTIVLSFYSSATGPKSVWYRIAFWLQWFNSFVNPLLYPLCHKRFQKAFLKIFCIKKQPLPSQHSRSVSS
Sequence of Histamine H1 receptor (P35367 whole entry): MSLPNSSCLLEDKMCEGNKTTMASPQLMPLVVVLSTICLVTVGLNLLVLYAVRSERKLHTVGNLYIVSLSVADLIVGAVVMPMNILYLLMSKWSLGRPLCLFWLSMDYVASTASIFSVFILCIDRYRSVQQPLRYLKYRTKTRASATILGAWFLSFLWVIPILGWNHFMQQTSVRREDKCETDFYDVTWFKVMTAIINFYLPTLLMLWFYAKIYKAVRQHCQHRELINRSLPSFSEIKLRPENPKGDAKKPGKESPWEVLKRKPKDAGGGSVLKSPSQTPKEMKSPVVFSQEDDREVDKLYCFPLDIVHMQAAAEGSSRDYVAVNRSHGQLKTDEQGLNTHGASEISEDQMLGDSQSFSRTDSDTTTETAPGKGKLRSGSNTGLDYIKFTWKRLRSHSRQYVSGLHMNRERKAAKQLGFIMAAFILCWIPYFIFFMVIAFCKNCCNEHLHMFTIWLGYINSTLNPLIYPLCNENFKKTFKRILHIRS
Sequence of Histamine H2 receptor (P25021 whole entry): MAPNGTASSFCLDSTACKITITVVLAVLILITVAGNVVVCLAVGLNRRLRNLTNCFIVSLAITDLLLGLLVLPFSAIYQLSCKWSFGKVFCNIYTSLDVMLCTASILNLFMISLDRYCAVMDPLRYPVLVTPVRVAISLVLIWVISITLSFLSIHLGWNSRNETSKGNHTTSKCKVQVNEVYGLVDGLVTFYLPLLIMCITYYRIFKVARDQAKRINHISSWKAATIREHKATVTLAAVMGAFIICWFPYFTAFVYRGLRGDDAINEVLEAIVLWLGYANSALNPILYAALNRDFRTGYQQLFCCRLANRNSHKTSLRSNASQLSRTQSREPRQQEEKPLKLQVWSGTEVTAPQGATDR

Broadly, the Ki is a dissociation constant, usually derived from enzyme kinetics or from competition with a known ligand. With `CCOC(=O)C1CCN(Cc2ccc(OCCCN3CCCCC3)cc2)CC1`, the inhibition constant Ki at Histamine H3 receptor [1] was 0.275 nM.
One may read the Kd as the free concentration of one partner at which half of the binding sites on the other are occupied at equilibrium, for simple one-to-one binding. Higher therefore signals weaker binding. What is called pKb is the Kb on a negative log10 scale, so that one unit is a factor of ten. With `CN(C)c1ccc2c(-c3ccc(C(=O)NCCOCCOCCOCCNC(=O)C4CCN(Cc5ccc(OCCCN6CCCCC6)cc5)CC4)cc3C(=O)[O-])c3ccc(=[N+](C)C)cc-3oc2c1`, the Ki was more than 100000 nM on Histamine H4 receptor, 0.302 nM at Histamine H3 receptor [1], more than 100000 nM on Histamine H1 receptor and more than 100000 nM on Histamine H2 receptor. For the same molecule, the TIME on Histamine H3 receptor [2] turned out to be 0.0583 h; at Histamine H3 receptor [7], 0.0328 h; at Histamine H3 receptor [12] it was 0.008 h; on Histamine H3 receptor [15], 0.107 h. The Activity stood at 0.37 min⁻¹ nM⁻¹ on Histamine H3 receptor [3], 0.71 min⁻¹ nM⁻¹ on Histamine H3 receptor [5], 96.1% at Histamine H3 receptor [10] and 2.13 min⁻¹ at Histamine H3 receptor [13]. The Ratio Ki in the experiment filed under Homo sapiens [4], in the experiment listed under Homo sapiens [6] and in the experiment listed under Homo sapiens [9] was more than 100000 throughout. The figures for the Kd at Histamine H3 receptor [8] and at Histamine H3 receptor [11] were 0.195 nM and 0.158 nM, respectively. In addition, the pKb at Histamine H3 receptor [14] is 9.04.
Regarding `CCN1CCN(C(=O)c2ccc(-c3nc4ccccc4s3)s2)CC1`, the Ki at Histamine H3 receptor [16] and at Histamine H3 receptor [11] was 19.5 nM throughout.
Turning to `NCCOCCOCCOCCNC(=O)C1CCN(Cc2ccc(OCCCN3CCCCC3)cc2)CC1`, the affinity at Histamine H3 receptor [1], expressed as Ki, was 0.398 nM.
The molecule `O=C(O)C1CCN(Cc2ccc(OCCCN3CCCCC3)cc2)CC1` gave a Ki at Histamine H3 receptor [1] of 1.58 nM.
Consider `N=C(N)SCCc1cnc[nH]1` [IMETIT], for which the inhibition constant (Ki) at Histamine H3 receptor [16] was 5.01 nM; at Histamine H3 receptor [11], 12.6 nM.

(Values after ChEMBL document CHEMBL5053495, “A Versatile Sub-Nanomolar Fluorescent Ligand Enables NanoBRET Binding Studies and Single-Molecule Microscopy at the Histamine H3 Receptor” (J Med Chem, 2021).)
